Hits are enriched below; roughly 1.9% of the tested compounds scored in any of these assays.
Hck-Nef inh – blocks Nef-activated human Hck kinase | Recombinant Hck-YEEI plus Nef, Z-Lyte FRET kinase assay | AID 463187 | P08631 | inhibition, % at 20 µM | 0.68% of 220,000 active;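 active means Hck-Nef kinase inhibition above about 50%, limit read from the data; inactive means inhibition below that limit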;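 further: 0% = DMSO with Hck plus Nef and 100% = Hck alone without Nef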
Target sequence (P08631 whole entry, looked up): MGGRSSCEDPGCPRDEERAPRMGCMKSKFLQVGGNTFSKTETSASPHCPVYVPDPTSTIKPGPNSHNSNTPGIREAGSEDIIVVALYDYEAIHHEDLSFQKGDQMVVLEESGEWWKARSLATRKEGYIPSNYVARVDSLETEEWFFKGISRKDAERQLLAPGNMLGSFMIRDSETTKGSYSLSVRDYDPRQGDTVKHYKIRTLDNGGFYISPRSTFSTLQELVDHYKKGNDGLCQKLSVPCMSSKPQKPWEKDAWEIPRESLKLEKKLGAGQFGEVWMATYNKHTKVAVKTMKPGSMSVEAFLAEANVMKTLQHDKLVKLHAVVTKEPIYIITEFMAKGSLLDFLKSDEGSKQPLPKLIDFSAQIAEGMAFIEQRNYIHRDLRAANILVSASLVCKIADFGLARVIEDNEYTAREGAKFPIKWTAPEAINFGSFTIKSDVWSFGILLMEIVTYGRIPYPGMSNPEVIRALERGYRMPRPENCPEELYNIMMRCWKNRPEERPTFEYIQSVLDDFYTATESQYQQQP
RanGTP-Impb inh – inhibitors of RanGTP-importin-beta interaction, primary screen, biochemical, FRET, CFP-Ran, YFP-importin-beta, homogeneous | cell-free CFP-Ran/YFP-importin-beta FRET ratio | inhibition, % (no concentration beside the values) | 1.1% of 300,000 active;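 active means more than half of the replicate wells show a fall in the fluorescence ratio signal beyond about 16%, limit read from the data, passing the limit was not always enough; inconclusive means exactly half of the replicate wells pass the set limit; inactive means fewer than half of replicates pass the limit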;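 further: 0% = DMSO wells and 100% = Ran loaded with GDP instead of GTP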
Runt-SMMHC FRET – inhibitors of human RUNX1 Runt domain binding to CBFb-SMMHC. Q01196+Q13951. Cerulean-Runt/Venus-CBFb-SMMHC FRET ratio 530/480, 1 h. inhibition, % at 20 µM. 0.74% of 220,000 active. AID 1434;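 active means mean inhibition across duplicate retests at 20 µM reaching about 50%, limit read from the data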;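 further: 0% = DMSO wells and 100% = wells with excess untagged CBFb-SMMHC; inhibitors lower the FRET ratio by blocking Runt binding to CBFb-SMMHC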
Runt-CBFb FRET – Runt domain-CBFb interaction inhibition. Q01196+Q13951. 0.46% of 220,000 active. Cerulean-Runt/Venus-CBFb FRET ratio 530/480, 1 h. inhibition, % at 20 µM;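 active means inhibition over about 50% at 20 µM in the single-dose screen, limit read from the data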;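 further: 0% = DMSO wells and 100% = excess unlabeled CBFb competitor control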
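Assay system: Cerulean-Runt domain fusion protein, energy donor; Signal: fluorescence energy transfer, 422 nm excitation, 530/480 nm emission; Timing: 1 h compound exposure, room temperature; Control set: unlabeled CBFb; Medium: Tris buffer pH 7.5 with salts and BSA; Compound: single test concentration of 20 µM, 1% DMSO final; Probe or stimulus: Venus-CBFb 100 nM.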
Numbers without * were called inactive.

How did O=C(N/N=C/C(Cl)=C/c1ccc([N+](=O)[O-])cc1)C(=O)Nc1ccc(C(=O)O)cc1 do in these assays?
Hck-Nef inh: 75.5*; RanGTP-Impb inh: 5.7; Runt-SMMHC FRET: 0.8; Runt-CBFb FRET: 2.1

What do the screens show for `FC(F)(F)c1nnc2c(Sc3ccccn3)nc3ccccc3n12`?
Hck-Nef inh: 0.5; RanGTP-Impb inh: 8.5; Runt-SMMHC FRET: 51.4*; Runt-CBFb FRET: 15.9

How did COc1cc2cccc(OC)c(=O)c2c(OC)c1OC do in these assays?
Hck-Nef inh: 19.5; RanGTP-Impb inh: inconclusive; Runt-SMMHC FRET: -1.9; Runt-CBFb FRET: 1.5

Results for CC(C)=NNc1nc(-c2ccccc2)c(C)s1 ?
Hck-Nef inh: 22.2; RanGTP-Impb inh: 1.9; Runt-SMMHC FRET: -1.1; Runt-CBFb FRET: 4.1

What do the screens show for `O=C1CCNc2cc3ccccc3cc21`?
Hck-Nef inh: 8.0; RanGTP-Impb inh: 38.5*; Runt-SMMHC FRET: 74.8*; Runt-CBFb FRET: 16.3

What do the screens show for `CCn1c(=N)c(C(=O)NCc2cccnc2)cc2c(=O)n3cccc(C)c3nc21`?
Runt-SMMHC FRET: 61.3*; Runt-CBFb FRET: 18.1

Results for Clc1ccc2c(NCc3cccs3)ncnc2c1 ?
RanGTP-Impb inh: 2.2

Results for Cc1ccc(-c2nc3cnccn3c2Nc2c(C)cccc2C)o1 ?
Hck-Nef inh: 3.7; RanGTP-Impb inh: 46.7*; Runt-SMMHC FRET: -47.3; Runt-CBFb FRET: -2.8

Results for NC(=O)Cn1c(=O)n(CCC(=O)NCCSCc2ccccc2)c(=O)c2ccccc21 ?
Hck-Nef inh: 21.1; RanGTP-Impb inh: -1.8; Runt-SMMHC FRET: 1.5; Runt-CBFb FRET: 1.6

How did CC1(C)CC(NCCN2CCN(C3=CC(=C(C#N)C#N)CC(C)(C)C3)CC2)=CC(=C(C#N)C#N)C1 do in these assays?
Hck-Nef inh: 19.6; RanGTP-Impb inh: -2.2; Runt-SMMHC FRET: -26.9; Runt-CBFb FRET: -11.7

What do the screens show for `O=C(Nc1ccccn1)C1CCCN1S(=O)(=O)c1ccc(Cl)cc1` (stereo unspecified)?
RanGTP-Impb inh: 2.6

What do the screens show for `COc1ccc2c(C=Nc3c(C)n(C)n(-c4ccccc4)c3=O)c(O)n(Cc3ccco3)c(=O)c2c1`?
Hck-Nef inh: 1.1; RanGTP-Impb inh: 20.4*; Runt-SMMHC FRET: -139.6; Runt-CBFb FRET: -9.9

How did COc1ccc(-c2cc(-c3nnc(-c4ccncc4)o3)c3ccccc3n2)cc1 do in these assays?
Hck-Nef inh: 4.8; RanGTP-Impb inh: 3.1; Runt-SMMHC FRET: 69.5*; Runt-CBFb FRET: 33.7

What do the screens show for `Cc1nn(C)cc1C1C2=C(CC(C)(C)CC2=O)N(c2ccccc2)C2=C1C(=O)CC(C)(C)C2`?
Hck-Nef inh: 16.7; RanGTP-Impb inh: 12.1; Runt-SMMHC FRET: 3.5; Runt-CBFb FRET: 0.3

How did COc1cccc(C(=O)NNc2c3ccccc3nc3ccccc23)c1 do in these assays?
RanGTP-Impb inh: 16.0*

Results for CO/N=C/C(C#N)=C/c1cc(C(=O)c2ccccc2)cn1C ?
Hck-Nef inh: 4.7; RanGTP-Impb inh: -1.4; Runt-SMMHC FRET: 1.9; Runt-CBFb FRET: 6.6

Results for CCCCC(=O)Nc1nn(CC(C)C)c2nc3ccccc3cc12 ?
Hck-Nef inh: 3.3; RanGTP-Impb inh: 29.2*; Runt-SMMHC FRET: 41.5; Runt-CBFb FRET: 21.9

How did O=c1cc(N2CCc3ccccc3C2)[nH]c(=O)n1-c1ccc(Cl)cc1 do in these assays?
Hck-Nef inh: -20.2; RanGTP-Impb inh: 117.1*; Runt-SMMHC FRET: -0.2; Runt-CBFb FRET: 4.0

How did Cc1cc(C)nc(S/C=C/C(=O)c2ccccc2F)n1 do in these assays?
Hck-Nef inh: -17.6; RanGTP-Impb inh: 4.2; Runt-SMMHC FRET: 3.3; Runt-CBFb FRET: 7.6

What do the screens show for `CCCc1cc(=O)n2[nH]c(C)nc2n1`?
Hck-Nef inh: 3.7; RanGTP-Impb inh: 22.9*; Runt-SMMHC FRET: -3.5; Runt-CBFb FRET: 1.0

Results for COc1ccc2oc(=N)c(C(=O)Nc3ccc(C)cc3)cc2c1 ?
RanGTP-Impb inh: -1.9

What do the screens show for `COc1ccccc1-n1c(SCc2cc(=O)oc3cc(O)ccc23)nc2ccccc2c1=O`?
Hck-Nef inh: 33.7; RanGTP-Impb inh: -1.5; Runt-SMMHC FRET: 69.7*; Runt-CBFb FRET: 33.8

What do the screens show for `CCCCn1c(=O)nc2n(-c3ccccc3)c3ccccc3cc-2c1=O`?
Hck-Nef inh: 16.6; RanGTP-Impb inh: 142.3*; Runt-SMMHC FRET: 60.4*; Runt-CBFb FRET: 10.4

How did CCCNC(=S)Nc1ccc2nc(-c3ccccn3)c(-c3ccccn3)nc2c1 do in these assays?
Hck-Nef inh: 1.0; RanGTP-Impb inh: 27.5*; Runt-SMMHC FRET: -22.6

Results for CCCCNc1c(N)n(CCCC)c(=O)[nH]c1=O ?
Hck-Nef inh: 5.4; RanGTP-Impb inh: 6.5; Runt-SMMHC FRET: 2.7; Runt-CBFb FRET: -1.0

How did CC(=O)N1CCc2c(sc(NC(=O)Cc3ccccc3)c2C(N)=O)C1 do in these assays?
RanGTP-Impb inh: 5.2
